Reference: paper PMC9291769 (Chemmedchem, 2021)
Values joined by “and” are separate entries in the source; they are usually repeats but may differ in a detail not shown here. Identical values can stand only once.

Tests used:
IDO1 = IDO1 (Homo sapiens, UniProt P14902); assay: Cellular IDO1 inhibition; assay type: cell-based; conditions: A375 cell line, IFN-γ, 48 h
Procedure, shortened: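 A375 cells (0.5×10^5/well) were grown overnight, then given test compound (serial dilutions 0.01–30 µM, or single 10 µM) with human IFN-γ (500 U/mL final) and 0.1% DMSO for 48 h. Medium was deproteinized with 20% CCl₃COOH. L-Kyn was quantified by C18 HPLC at 330 nm against a calibration curve; % inhibition was taken versus basal levels. IC50s came from concentration-response curves, ≥3 experiments in triplicate.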

holo-IDO1 = holo-IDO1 (Homo sapiens, UniProt P14902); assay: Heme detection; assay type: binding; conditions: 1 μM holo-IDO1, 120 min, 37 °C; VS9 different concentrations, epacadostat 20 μM
Sequence of holo-IDO1 (P14902 whole entry): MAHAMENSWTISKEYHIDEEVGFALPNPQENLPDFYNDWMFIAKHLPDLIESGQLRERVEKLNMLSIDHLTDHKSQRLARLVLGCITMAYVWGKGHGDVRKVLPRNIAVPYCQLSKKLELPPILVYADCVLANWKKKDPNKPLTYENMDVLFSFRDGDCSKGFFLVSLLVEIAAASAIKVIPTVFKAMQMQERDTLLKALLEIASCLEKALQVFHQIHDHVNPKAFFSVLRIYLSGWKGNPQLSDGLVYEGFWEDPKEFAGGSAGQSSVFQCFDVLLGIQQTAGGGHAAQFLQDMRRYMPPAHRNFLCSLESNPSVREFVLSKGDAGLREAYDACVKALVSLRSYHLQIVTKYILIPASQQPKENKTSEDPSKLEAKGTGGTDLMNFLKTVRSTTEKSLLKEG
Procedure, shortened: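 1 µM holo-IDO1 in 100 mM potassium phosphate (pH 7.2) with 1 mM CHAPS was incubated with varying test-compound concentrations, or 20 µM reference inhibitor, for 120 min at 37 °C. Samples were diluted 100-fold, and free heme was measured with a hemin detection kit at 570 nm. Values are relative to untreated, mean of n=3 ± SD.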

MTT cell viability assay = assay type: cell-based, human; conditions: human, A375 cells, Cell viability [%] @ 10 μM±SD
Procedure, shortened: (§1)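 A375 cells were kept in high-glucose DMEM with 10% heat-inactivated FBS, 2 mM L-glutamine and pen/strep. Cells were seeded at 0.5×10^5/well and exposed to 10 µM test compound for 48 h at 37 °C, 5% CO₂, then given MTT. Viability = 100(x−y)/(z−y), where x, y and z are absorbance of treated, resting and untreated cells. Mean ± SD, ≥3 experiments in triplicate.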

A375 cells = assay: MTT cell viability assay; assay type: cell-based, human; conditions: 48 h
Procedure, shortened: as §1

TDO (P1.TDO) = TDO (P1.TDO) (Homo sapiens, UniProt P48775); assay: IDO1 and TDO selectivity assay, P1.TDO cells; assay type: cell-based; conditions: 10 μM, 16 h
Sequence of TDO (P1.TDO) (P48775 whole entry): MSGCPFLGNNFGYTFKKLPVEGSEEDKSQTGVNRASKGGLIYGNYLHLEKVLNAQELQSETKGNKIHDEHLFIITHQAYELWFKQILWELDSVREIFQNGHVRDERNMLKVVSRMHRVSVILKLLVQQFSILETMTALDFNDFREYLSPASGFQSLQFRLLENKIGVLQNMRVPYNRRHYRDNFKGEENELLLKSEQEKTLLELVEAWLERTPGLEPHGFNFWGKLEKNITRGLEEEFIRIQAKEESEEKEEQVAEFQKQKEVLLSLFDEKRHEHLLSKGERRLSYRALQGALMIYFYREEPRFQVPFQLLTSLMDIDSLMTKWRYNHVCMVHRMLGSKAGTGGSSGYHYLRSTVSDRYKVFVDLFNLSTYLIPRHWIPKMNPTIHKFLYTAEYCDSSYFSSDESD
Procedure, shortened: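 Mouse mastocytoma P815-derived P1.HTR cells, stably electroporated with a human TDO plasmid and selected in puromycin, grown in IMDM with 1 mM glutamine and penicillin/streptomycin, used at ≤10th passage. Cells incubated 16 h with 10 μM test compound; DMSO vehicle as control. Supernatant L-Kyn measured by HPLC-UV (C18 column) against a calibration curve, detection limit 0.05 μM. Triplicate.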

[1] = In vitro metabolic stability in rat liver S9 fraction; assay type: in vitro ADME; conditions: rat liver S9 with NADPH, 5 μM substrate, 37 °C
Procedure, shortened: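 Pooled male Sprague Dawley rat liver S9 (1.5 mg/mL final protein) was used in 50 mM Tris pH 7.4 with 3.3 mM MgCl₂, 1.3 mM β-NADP, 3.3 mM glucose 6-phosphate, 0.4 U/mL G6PDH and 1% acetonitrile. Test compound was 5 µM, shaken 60 min at 37 °C. Controls lacked S9 or cofactors. Reactions were stopped with ice-cold acetonitrile and centrifuged; residual substrate was measured.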

[2] = molecular target: recombinant form of human IDO1 (rhIDO1) (Homo sapiens, UniProt P14902); assay: rhIDO1 enzymatic assay; assay type: biochemical; conditions: read-out: rhIDO1 inhibition
Sequence of recombinant form of human IDO1 (rhIDO1) (P14902 whole entry): as the sequence (P14902 whole entry) above
Procedure, shortened: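 Recombinant human IDO1 inhibitor-screening kit: 10 µM test compound in complete reaction buffer, 45 min at 37 °C. Stopped with 30% (w/v) CCl₃COOH, heated 50 °C for 15 min and centrifuged. Supernatant was mixed 1:1 with 2% p-dimethylaminobenzaldehyde in acetic acid, and kynurenine pigment read at 490 nm. The kit's positive inhibition control was included. Mean ± SEM, three experiments in triplicate.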

Sequence of IDO1 (P14902 whole entry): as above

IDO cellular assay inhibition [%] @ 10 μM±SD (IDO1; 10 μM, L-Kyn by HPLC): 42±9%
IC50 (IDO1; IC50±SD [μM]): 2.6 µM and 2.8 µM
levels of free heme after incubation with IDO1 (holo-IDO1): did not increase the levels of free heme
Residual peak area after RLS9 incubation (60 min) [1]: higher than 99%
inhibition at 10 µM [2]: 54.6 ± 3.1%
SMILES: O=C(NCc1nnc2ccc(C(F)(F)F)cn12)c1cccc2cn[nH]c12 [Compound 2, N‐((6‐(Trifluoromethyl)‐[1,2,4]triazolo[4,3‐a]pyridin‐3‐yl)methyl)‐1H‐indazole‐7‐carboxamide]
viability at 48 h, 10 μM (MTT cell viability assay): 91 ± 9.9%
Cell viability [%] @ 10 μM±SD (A375 cells): 87±18.3%
Kyn levels in P1.TDO cells (TDO (P1.TDO)): not able to induce a reduction of Kyn levels in P1.TDO
